Here are results for 2 compounds from ChEMBL document CHEMBL1150201, “Verbascoside isolated from Lantana camara, an inhibitor of protein kinase C” (J Nat Prod, 1991).

Molecules are shown by their SMILES. Calls of active or inactive are those of the source. No cut-off for these calls is given here. Some results are limits rather than exact numbers.

One may read the IC50 as the concentration needed to halve the response being measured. A low value points to greater potency in that assay. As usually defined, the Ki is a measure of affinity in units of concentration, obtained from inhibition or displacement. Usually inhibition stands for the change of the read-out against control, counted positive when it falls.

In assay [1] the test system is L1210. In words: Antiproliferative activity against mouse L1210 cells after 48 hrs by coulter counting analysis. The format is functional, cell-based. The settings on record: L1210, 48 h. In short, it runs like this: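 L1210 cells seeded at 10^4 per well in DMEM with 10% fetal calf serum, 4 mM glutamine and penicillin/streptomycin, with compound added from DMSO. Grown 2 days at 37° in 5% CO₂, then counted in a Coulter counter. Cultures were logarithmically growing at plating; n = 6. IC₅₀ taken from linear regression lines.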

Assay [2] concerns L1210. The experiment in a line: Cytotoxicity against mouse L1210 cells at 25 uM by MTT assay. It counts as functional, cell-based. In short, it runs like this: (§1)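 MTT colorimetric assay after Mosmann, measuring reduction of the tetrazolium to blue formazan by viable cells, read photometrically. Treated cells were compared with the same number of untreated cells.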
(In general: Tetrazolium dyes change colour on reduction, which living cells bring about.)

The target in assay [3] is T1, Protein kinase C (PKC) (Rattus norvegicus) (UniProt P05696+P68403+P09216+P63319+P09215+Q64617+Q9WTQ0+P09217). In words: (§2) Inhibition of rat brain PKC by mixed micellar assay. Summed up: (§3)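 PKC purified from rat brain, 0.5 µg per tube. Medium was 20 mM Tris/HCl pH 7.5, 10 mM MgCl₂, 200 µg/ml histone IIIS, micelles of 700 µM phosphatidylserine and 180 µM 1,2-dioleine in 0.3% Triton X-100, 0.2 mM CaCl₂, 100 µM ATP with [γ-³²P]-ATP and compound in DMSO. After 3 min at 30°, TCA-precipitated material was filtered and counted. Activity without micelles/CaCl₂ subtracted; 6 replicates.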

Assay [4] deals with Protein kinase C (PKC). The assay is described as §2. In short, it runs like this: as §3
Assay [5] addresses Protein kinase C (PKC). The experiment in a line: Displacement of [gamma32P]ATP from rat brain PKC by competitive Lineweaver-Burke plot analysis. Summed up:
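Rat brain PKC (0.5 µg) in the mixed-micelle assay with histone fixed at 200 µg/ml and ATP varied. Inhibitor levels were 0, 5, 10 and 15 µM. Data were analysed as double-reciprocal plots. Apparent Ki came from line intersections by unweighted least-squares fit.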

Assay [6] addresses Protein kinase C (PKC). In words: Inhibition of rat brain PKC using histone type 3-S as substrate by noncompetitive Lineweaver-Burke plot analysis.
Assay [7] deals with T1, Protein kinase C (PKC) (Rattus norvegicus). In words: Displacement of [3H]PDBu from rat brain PKC at 1 mM by scintillation counting. Summed up: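 PKC incubated 1 h at 30° in 250 µl of 50 mM Tris/HCl pH 7.4 with 1 mM CaCl₂, 39.2 nM [³H]-PDBu and 50 µg/ml PKC, plus compound. Nonspecific binding defined with 100-fold excess unlabelled PDBu. Diluted with ice-cold buffer, filtered on glass fiber, washed 3 times, bound radioactivity by scintillation counting.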
A general note: In a radioligand displacement assay an active substance lowers the binding of a labelled ligand.

Assay [8] has as its target Protein kinase C (PKC). The experiment in a line: Inhibition of rat brain PKC catalytic domain by mixed micellar assay. Summed up:
(§4)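 Catalytic fragment made by incubating PKC for 10 min at 30° with 1 µg/ml trypsin, giving calcium- and lipid-independent activity. It was then assayed in the mixed-micelle histone phosphorylation assay, varying ATP or histone.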

Assay [9] deals with T1, Protein kinase C (PKC) (Rattus norvegicus). The experiment in a line: Displacement of [gamma32P]ATP from rat brain PKC catalytic domain by competitive Lineweaver-Burke plot analysis. Summed up: as §4
For assay [10] the target is unchanged. In words: Inhibition of rat brain PKC catalytic domain using histone type 3-S as substrate by noncompetitive Lineweaver-Burke plot analysis. Summed up: as §4
The subject of the next assay is LSTRA. In words: Inhibition of protein tyrosine kinase in mouse LSTRA cells assessed as formation of [32P]phosphotyrosine at 100 uM by gel electrophoresis. The format is cell-based.
Assay [11] is described as follows: Inhibition of PKA at 100 uM.
Assay [12] relates to L1210. The experiment in a line: Cytotoxicity against mouse L1210 cells at 10 uM by MTT assay. It counts as functional, cell-based. In short, it runs like this: as §1

Consider `C[C@H]1CNCCN1S(=O)(=O)c1cccc2cnccc12`, for which, in the assay on L1210 [1], the IC50 was 23.5 µM. Also, the result in the assay with L1210 [2] was inactive.
Regarding `C[C@@H]1O[C@@H](O[C@@H]2[C@@H](O)[C@H](OCCc3ccc(O)c(O)c3)O[C@H](CO)[C@H]2OC(=O)/C=C/c2ccc(O)c(O)c2)[C@H](O)[C@H](O)[C@H]1O` [ACETOSIDE], in assay [3], the Activity result was “Dose-dependent effect”. Also, the values for the IC50 on Protein kinase C (PKC) [4], on Protein kinase C (PKC) [8] and in the assay with L1210 [1] were 25 µM, 21 µM and 13 µM, respectively. The values for the Ki on Protein kinase C (PKC) [5] and at Protein kinase C (PKC) [6] were 22 µM and 28 µM, respectively. Also, the inhibition in assay [7] was 9%; in the assay on LSTRA, below 10%; in assay [11] it was below 10%. Moreover, the outcome in assay [9] and in assay [10] was Active. The result in the assay with L1210 [12] was inactive.
